# Values joined by “and” are separate entries in the source; they are usually repeats but may differ in a detail not shown here. Identical values can stand only once.
# Experiments:
# [1] = target: T1, Alpha-1B adrenergic receptor (Homo sapiens, UniProt P35368); assay: In vitro binding affinity against Alpha-1B adrenergic receptor at recombinant human receptor.
# T1 sequence (P35368 whole entry): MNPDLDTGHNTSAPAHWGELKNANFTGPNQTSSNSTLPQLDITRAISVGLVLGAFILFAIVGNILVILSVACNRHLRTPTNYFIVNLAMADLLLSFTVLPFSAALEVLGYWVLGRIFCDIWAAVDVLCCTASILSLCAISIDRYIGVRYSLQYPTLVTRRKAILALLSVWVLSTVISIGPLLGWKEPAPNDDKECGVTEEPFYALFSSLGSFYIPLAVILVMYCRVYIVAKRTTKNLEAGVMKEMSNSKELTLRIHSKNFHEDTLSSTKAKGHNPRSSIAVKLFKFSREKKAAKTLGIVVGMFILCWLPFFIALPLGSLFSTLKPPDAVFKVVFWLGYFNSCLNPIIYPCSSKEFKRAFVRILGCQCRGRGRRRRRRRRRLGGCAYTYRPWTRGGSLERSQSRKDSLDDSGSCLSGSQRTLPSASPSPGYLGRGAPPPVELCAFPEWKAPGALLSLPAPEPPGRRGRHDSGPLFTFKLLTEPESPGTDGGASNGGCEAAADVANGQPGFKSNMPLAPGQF
# [2] = target: T2, Alpha-1D adrenergic receptor (Homo sapiens, UniProt P25100); assay: In vitro binding affinity against Alpha-1D adrenergic receptor at recombinant human receptor.; details: in the assay text read “at recombinant human receptor” for “of human liver microsomes”
# T2 sequence (P25100 whole entry): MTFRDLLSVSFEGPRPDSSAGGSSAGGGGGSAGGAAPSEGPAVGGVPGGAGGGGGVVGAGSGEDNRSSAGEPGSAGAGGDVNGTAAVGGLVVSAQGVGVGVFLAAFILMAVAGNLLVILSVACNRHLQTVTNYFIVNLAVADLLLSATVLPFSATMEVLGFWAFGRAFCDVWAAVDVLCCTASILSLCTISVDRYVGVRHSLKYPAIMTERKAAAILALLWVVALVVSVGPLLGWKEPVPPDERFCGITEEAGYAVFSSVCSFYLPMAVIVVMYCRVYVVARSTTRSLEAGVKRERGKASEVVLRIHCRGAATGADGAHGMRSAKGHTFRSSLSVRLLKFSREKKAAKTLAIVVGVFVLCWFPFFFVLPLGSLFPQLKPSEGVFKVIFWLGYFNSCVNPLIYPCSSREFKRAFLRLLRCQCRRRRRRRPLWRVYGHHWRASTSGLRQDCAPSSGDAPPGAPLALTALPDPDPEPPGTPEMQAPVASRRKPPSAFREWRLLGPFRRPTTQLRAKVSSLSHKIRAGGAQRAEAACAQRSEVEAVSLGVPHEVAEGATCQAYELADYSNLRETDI
# In short: (§1)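 Radioligand displacement on membranes from cultured cells expressing recombinant human α1a, α1b or α1d adrenoceptors, using [³H]prazosin as radioligand; Ki values reported.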
# [3] = target: T3, Alpha-1A adrenergic receptor (Homo sapiens, UniProt P35348); assay: In vitro binding affinity against Alpha-1A adrenergic receptor […].
# T3 sequence (P35348 whole entry): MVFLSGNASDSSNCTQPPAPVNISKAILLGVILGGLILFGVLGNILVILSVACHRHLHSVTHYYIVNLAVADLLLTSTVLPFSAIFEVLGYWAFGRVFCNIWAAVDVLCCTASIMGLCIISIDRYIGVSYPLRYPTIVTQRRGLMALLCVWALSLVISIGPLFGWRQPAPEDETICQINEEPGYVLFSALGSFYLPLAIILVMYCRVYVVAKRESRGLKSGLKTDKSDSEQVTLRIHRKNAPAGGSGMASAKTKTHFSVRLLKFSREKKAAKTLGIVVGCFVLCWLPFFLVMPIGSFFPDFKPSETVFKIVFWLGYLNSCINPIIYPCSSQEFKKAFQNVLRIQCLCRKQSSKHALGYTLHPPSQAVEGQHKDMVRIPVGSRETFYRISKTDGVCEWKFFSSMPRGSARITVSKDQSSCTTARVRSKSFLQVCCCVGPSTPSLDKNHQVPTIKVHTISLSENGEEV
# In short: as §1
# [4] = Fold selectivity against alpha 1A adrenergic receptor over alpha 2A, 2B and 2C adrenergic receptors
# In short: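 Ki ratio derived from radioligand displacement at recombinant human adrenoceptors: α1a with [³H]prazosin, and α2a, α2b and α2c with [³H]rauwolscine, on membranes from cultured cells.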
# Rattus norvegicus [5] = species: Rattus norvegicus; assay: Duration of action in rat.; type: ADME, organism-based; details: in vivo
# In short: (§2)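 In rats, phenylephrine-induced contraction of the prostate was measured in vivo. Antagonist potency is expressed as AD₅₀ in µg/kg. Duration of action is given in hours.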
# [6] = target: Adrenergic receptor alpha-1 (Rattus norvegicus) (UniProt P15823+P23944+P43140); assay: (§3) Binding affinity radioligand); type: protein assay
# Sequence of Adrenergic receptor alpha-1 (Rattus norvegicus) (P15823 whole entry, looked up, one chain of several): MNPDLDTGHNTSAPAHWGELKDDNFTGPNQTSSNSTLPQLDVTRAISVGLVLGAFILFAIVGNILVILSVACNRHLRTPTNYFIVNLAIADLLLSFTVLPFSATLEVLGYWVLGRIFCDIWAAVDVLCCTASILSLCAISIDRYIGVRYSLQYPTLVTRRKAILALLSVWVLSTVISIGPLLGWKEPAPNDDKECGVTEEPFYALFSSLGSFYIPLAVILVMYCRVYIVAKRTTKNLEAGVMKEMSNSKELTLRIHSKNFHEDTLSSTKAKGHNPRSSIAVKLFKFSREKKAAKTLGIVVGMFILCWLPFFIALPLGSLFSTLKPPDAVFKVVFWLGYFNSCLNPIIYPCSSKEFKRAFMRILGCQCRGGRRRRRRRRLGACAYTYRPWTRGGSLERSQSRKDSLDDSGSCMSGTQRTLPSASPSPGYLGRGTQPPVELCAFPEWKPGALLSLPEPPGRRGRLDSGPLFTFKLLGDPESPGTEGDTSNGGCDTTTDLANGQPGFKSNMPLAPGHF
# Sequence of Adrenergic receptor alpha-1 (Rattus norvegicus) (P23944 whole entry, looked up, one chain of several): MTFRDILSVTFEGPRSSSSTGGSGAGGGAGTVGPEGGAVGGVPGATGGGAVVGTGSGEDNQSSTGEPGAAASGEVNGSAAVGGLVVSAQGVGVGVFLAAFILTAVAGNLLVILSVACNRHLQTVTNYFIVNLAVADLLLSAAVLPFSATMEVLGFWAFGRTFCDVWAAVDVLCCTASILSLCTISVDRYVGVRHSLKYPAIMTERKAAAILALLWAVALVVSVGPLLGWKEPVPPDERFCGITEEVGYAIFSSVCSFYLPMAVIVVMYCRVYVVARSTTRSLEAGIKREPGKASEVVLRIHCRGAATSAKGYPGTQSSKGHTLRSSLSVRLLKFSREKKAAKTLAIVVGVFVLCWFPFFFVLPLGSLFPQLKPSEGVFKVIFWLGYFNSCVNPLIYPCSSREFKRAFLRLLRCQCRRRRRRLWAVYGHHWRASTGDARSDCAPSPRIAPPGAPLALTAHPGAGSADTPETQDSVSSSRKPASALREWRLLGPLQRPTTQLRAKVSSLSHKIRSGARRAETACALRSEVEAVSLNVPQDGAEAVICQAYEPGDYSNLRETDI
# [7] = target: T4, Alpha-1A adrenergic receptor (Rattus norvegicus) (UniProt P43140); assay: as §3
# T4 sequence (whole entry): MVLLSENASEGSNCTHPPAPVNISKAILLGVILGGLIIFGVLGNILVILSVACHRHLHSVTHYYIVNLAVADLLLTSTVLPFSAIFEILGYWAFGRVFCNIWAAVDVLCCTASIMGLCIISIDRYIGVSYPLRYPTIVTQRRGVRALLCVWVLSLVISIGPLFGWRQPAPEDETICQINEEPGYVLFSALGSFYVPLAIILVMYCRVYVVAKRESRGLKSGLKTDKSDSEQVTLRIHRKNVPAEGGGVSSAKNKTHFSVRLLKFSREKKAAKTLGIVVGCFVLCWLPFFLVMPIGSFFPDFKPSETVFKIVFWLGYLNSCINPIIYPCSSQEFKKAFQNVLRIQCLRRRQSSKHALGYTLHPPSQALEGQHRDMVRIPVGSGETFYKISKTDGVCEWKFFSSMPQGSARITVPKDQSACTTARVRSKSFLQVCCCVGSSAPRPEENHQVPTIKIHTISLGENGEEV
# Rattus norvegicus [8] = species: Rattus norvegicus; assay: Inhibition of phenylephrine induced contraction of the rat prostate.; type: functional, Prostate gland
# In short: as §2
# [9] = Plasma half life in rat; type: ADME, organism-based
# In short: (§4)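 In rats, the compound was given at 3 mg/kg iv and 10 mg/kg po. Plasma AUC was measured for each route, with oral bioavailability and plasma half-life derived from the plasma profiles.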
# [10] = oral bioavailability in rat; type: ADME, organism-based; details: in vivo
# In short: as §4
# [11] = oral bioavailability in dog; type: ADME, organism-based, Canis lupus familiaris; details: in vivo
# Mu-type opioid receptor = Mu-type opioid receptor (Homo sapiens, UniProt P35372); assay: Binding affinity against opioid receptor using [3H]-DAMGO as radioligand.
# Sequence of Mu-type opioid receptor (P35372 whole entry): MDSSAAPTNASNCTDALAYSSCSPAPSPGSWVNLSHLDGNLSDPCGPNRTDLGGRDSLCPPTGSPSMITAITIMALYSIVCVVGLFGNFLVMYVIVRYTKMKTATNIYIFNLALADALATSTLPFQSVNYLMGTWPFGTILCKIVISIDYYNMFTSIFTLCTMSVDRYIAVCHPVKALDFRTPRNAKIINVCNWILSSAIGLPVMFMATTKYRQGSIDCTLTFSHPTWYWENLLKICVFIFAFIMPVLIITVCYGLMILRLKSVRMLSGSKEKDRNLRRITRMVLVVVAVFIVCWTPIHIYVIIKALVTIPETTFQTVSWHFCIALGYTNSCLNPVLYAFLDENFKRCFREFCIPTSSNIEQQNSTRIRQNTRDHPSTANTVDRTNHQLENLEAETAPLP
# [12] = Plasma half life in dog; type: ADME, organism-based, Canis lupus familiaris
Ki [1],Ki [2],Ki [3],Fold selectivity [4],Compound,other results
8.8 nM,14 nM,0.1 nM,> 210,CCOc1ccccc1N1CCN(CCCNC(=O)N2C(=O)NC(C)=C(C(=O)OC)C2c2ccc(F)c(F)c2)CC1 (configuration not stated),
100 nM,140 nM,0.1 nM,> 4500,COCC1=C(C(=O)OC)C(c2ccc(F)c(F)c2)N(C(=O)NCCCN2CCN(c3ccccc3C(N)=O)CC2)C(=O)N1 (configuration not stated),
130 nM,190 nM,0.1 nM,> 660,COCC1=C(C(=O)OC)C(c2cc(F)c(F)cc2F)N(C(=O)NCCCN2CCN(c3ccccc3C(N)=O)CC2)C(=O)N1 (configuration not stated),
49 nM,34 nM,0.02 nM,> 17000,COC(=O)C1=C(C)NC(=O)N(C(=O)NCCCN2CCN(c3ccccc3[N+](=O)[O-])C[C@@H]2C)C1c1ccc(F)c(F)c1 (some centres not stated),
170 nM,290 nM,0.7 nM,> 70,CC(=O)C1=C(C)NC(=O)N(C(=O)NCCCN2CCN(c3ccccc3C(N)=O)CC2)C1c1ccc(F)c(F)c1 (configuration not stated),
15 nM,14 nM,0.2 nM,> 190,COC(=O)C1=C(C)NC(=O)N(C(=O)NCCCN2CCN(c3ccccc3Cl)CC2)C1c1ccc(F)c(F)c1 (configuration not stated),
17 nM,9.8 nM,0.3 nM,> 110,COC(=O)C1=C(C)NC(=O)N(C(=O)NCCCN2CCN(c3ccccc3C)CC2)C1c1ccc(F)c(F)c1 (configuration not stated),
8.4 nM,37 nM,0.7 nM,> 195,COC(=O)C1=C(C)NC(=O)N(C(=O)NCCCN2CCN(c3cccc(Cl)c3)CC2)C1c1ccc(F)c(F)c1 (configuration not stated),
15 nM,12 nM and 15 nM,0.1 nM and 0.08 nM,> 1300,COC(=O)C1=C(C)NC(=O)N(C(=O)NCCCN2CCN(c3ccccc3C#N)CC2)C1c1ccc(F)c(F)c1 (configuration not stated),
32 nM,91 nM,0.1 nM,> 1900,CCC1=C(C(=O)OC)C(c2ccc(F)cc2F)N(C(=O)NCCCN2CCN(c3ccccc3C(N)=O)CC2)C(=O)N1 (configuration not stated),
23 nM,32 nM,0.01 nM,> 23000,COC(=O)C1=C(C)NC(=O)N(C(=O)NCCCN2CCN(c3ccccc3[N+](=O)[O-])CC2)C1c1ccc(F)c(F)c1 (configuration not stated),
150 nM,340 nM,12 nM,> 40,COC(=O)C1=C(C)NC(=O)N(C(=O)NCCCN2CCN(c3cccc([N+](=O)[O-])c3)CC2)C1c1ccc(F)c(F)c1 (configuration not stated),
720 nM,1100 nM,1.3 nM,> 600,CCC1=C(C(N)=O)C(c2ccc(F)cc2F)N(C(=O)NCCCN2CCN(c3ccccc3C(N)=O)CC2)C(=O)N1 (configuration not stated),
17 nM,52 nM,0.8 nM,> 65,COC(=O)C1=C(C)NC(=O)N(C(=O)NCCCN2CCN(c3ccc(Cl)cc3)CC2)C1c1ccc(F)c(F)c1 (configuration not stated),
16 nM,31 nM,0.6 nM,> 65,COC(=O)C1=C(C)NC(=O)N(C(=O)NCCCN2CCN(c3ccccc3O)CC2)C1c1ccc(F)c(F)c1 (configuration not stated),
510 nM,610 nM,16 nM,> 20,COC(=O)C1=C(C)NC(=O)N(C(=O)NCCCN2CCN(c3ccc(OC)cc3C)CC2)C1c1ccc(F)c(F)c1 (configuration not stated),
58 nM,140 nM,0.3 nM,> 430,COC(=O)C1=C(C)NC(=O)N(C(=O)NCCCN2CCN(c3ccccc3C(N)=O)CC2)C1c1cc(F)c(F)c(F)c1 (configuration not stated),
7.5 nM,21 nM,0.2 nM,> 55,COC(=O)C1=C(C)NC(=O)N(C(=O)NCCCN2CCN(c3ccccc3)CC2)C1c1ccc(F)c(F)c1 (configuration not stated),
1300 nM,1800 nM,430 nM,> 2,COC(=O)C1=C(C)NC(=O)N(C(=O)NCCCN2CCN(c3ccc(C(C)=O)cc3)CC2)C1c1ccc(F)c(F)c1 (configuration not stated),
18 nM,31 nM,0.1 nM,> 360,COC(=O)C1=C(C)NC(=O)N(C(=O)NCCCN2CCN(c3ccccc3OC)CC2)C1c1ccc(F)c(F)c1 (configuration not stated),
410 nM,480 nM,14 nM,> 15,COC(=O)C1=C(C)NC(=O)N(C(=O)NCCCN2CCN(c3ccc(OC)cc3)CC2)C1c1ccc(F)c(F)c1 (configuration not stated),
43 nM,120 nM,4.9 nM,> 60,COC(=O)C1=C(C)NC(=O)N(C(=O)NCCCN2CCN(c3cccc(C(F)(F)F)c3)CC2)C1c1ccc(F)c(F)c1 (configuration not stated),
13 nM,28 nM,0.05 nM,> 1600,COC(=O)C1=C(C)NC(=O)N(C(=O)NCCCN2CCN(c3ccccc3[N+](=O)[O-])C[C@H]2C)C1c1ccc(F)c(F)c1 (some centres not stated),
220 nM,390 nM,0.4 nM,> 160,CC(=O)C1=C(C)NC(=O)N(C(=O)NCCCN2CCN(c3ccccc3C(N)=O)CC2)C1c1cc(F)c(F)c(F)c1 (configuration not stated),
25 nM,30 nM,0.2 nM,> 85,COC(=O)C1=C(C)NC(=O)N(C(=O)NCCCN2CCN(c3ccccc3C(=O)OC)CC2)C1c1ccc(F)c(F)c1 (configuration not stated),

Compound,Ki [1],Ki [2],Ki [3],Fold selectivity [4],other results
CCC1=C(C(N)=O)C(c2ccc(F)c(F)c2)N(C(=O)NCCCN2CCC(C(=O)OC)(c3ccccc3)CC2)C(=O)N1 (configuration not stated),,,,> 3200,Duration of action (Rattus norvegicus [5]): > 4 h; Kb [6]: > 1000 nM; Kb [7]: 0.4 nM; AD50 (Rattus norvegicus [8]): 0.02 mg/kg
COC(=O)C1=C(C)NC(=O)N(C(=O)NCCCN2CCN(c3ccccc3C(N)=O)CC2)C1c1ccc(F)c(F)c1 (configuration not stated),190 nM and 135 nM,250 nM and 310 nM,0.12 nM and 0.26 nM,> 3000,half-life [9]: 2 h; bioavailability [10]: 13%; Duration of action (Rattus norvegicus [5]): > 4 h; bioavailability [11]: 4%; Kb [7]: 0.3 nM; Ki (Mu-type opioid receptor): > 30000 nM; AD50 (Rattus norvegicus [8]): 0.022 mg/kg; half-life [12]: 2.4 h
